Shown are actives, neighbours in structure and some others; about 4.6% of the full set was active somewhere.
CHO parental Ca: signal in parental CHO cells, OX1R antagonist counter-screen. parental CHO-K1, ATP-induced calcium, Fluo-8 fluorescence. inhibition, % at 5.6 µM. actives 0.63% (n = 330,000);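 active means inhibition above that plate's mean sample inhibition plus 3 SD, cut at about 26% in these data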;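 further: 0% = ATP-challenged DMSO wells and 100% = DMSO wells without ATP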
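Test system: untransfected parental CHO cell line; also added: ATP stimulus; dosing: 5.6 µM, single dose; signal: calcium-sensitive Fluo-8 fluorescence; measure: percent inhibition of ATP-evoked calcium rise, normalized to controls; benchmarks: low control ATP plus DMSO, high control DMSO only; replication: one well per compound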
OX1R antag-1: human HCRTR1 antagonism. CHO/OX1R cells, Fluo-8 calcium fluorescence, orexin A. actives 0.43% (n = 330,000). O43613. inhibition, % at 5 µM. AID 434989;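 active means inhibition above its plate's threshold, mean inhibition of all tested compounds on the plate plus 3 SD, cut at about 37% in these data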;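 further: 0% = orexin A challenge wells and 100% = SB-334867-A antagonist wells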
OX1R antag-2: antagonists of human orexin 1 receptor (OX1R); actives 1.8% (n = 330,000); inhibition, % at 6.6 µM; O43613; OX1R-expressing cells, FRET antagonist read-out; AID 485270; in the data active means inhibition mostly above about 38%, no sharp cut-off; inactive means mostly below about 40%;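 further: 0% = agonist challenge alone and 100% = reference antagonist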
TAAR1 ag: human TAAR1 agonism. Q96RJ0. actives 0.99% (n = 360,000). activation, % at 3 µM. CHO RD-HGA16 TAAR1, Fluo-8 calcium fluorescence; vehicle wells 0%, saturating PEA agonist 100%;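 active means activation above the mean activation of all test compounds in the run plus 3 SD, cut at about 38% in these data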
Target sequence (Q96RJ0 whole entry, looked up): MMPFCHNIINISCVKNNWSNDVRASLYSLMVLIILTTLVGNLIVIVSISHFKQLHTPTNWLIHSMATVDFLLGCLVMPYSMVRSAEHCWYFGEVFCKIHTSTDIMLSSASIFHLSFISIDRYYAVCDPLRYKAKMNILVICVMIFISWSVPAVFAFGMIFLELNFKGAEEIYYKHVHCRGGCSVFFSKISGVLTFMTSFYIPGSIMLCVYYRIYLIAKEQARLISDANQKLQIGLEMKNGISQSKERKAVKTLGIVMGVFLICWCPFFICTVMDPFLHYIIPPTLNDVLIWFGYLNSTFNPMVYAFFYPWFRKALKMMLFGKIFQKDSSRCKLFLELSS
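Test system: RD-HGA16 (CHO) cells co-expressing Gα16 and hTAAR1 | Doses: Single dose, 3 µM | Schedule: 17-24 h seeding, 75 min 37 °C dye, 30 min RT | Evaluation: % activation from peak over basal fluorescence ratio, DMSO-to-PEA scaled | Technique: Kinetic Fluo-8 calcium fluorescence | Benchmarks: Low control DMSO, high control PEA (EC100)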
TAAR1 antagonist: human TAAR1 antagonism; Q96RJ0; CHO RD-HGA16 TAAR1, Fluo-8 calcium fluorescence, antagonist; inhibition, % at 3 µM; actives 1.5% (n = 360,000);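 active means inhibition above a per-plate cutoff, the mean inhibition of test compounds on that plate plus 3 SD, cut at about 49% in these data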;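 further: 0% = DMSO plus EC80 beta-PEA response and 100% = DMSO alone without agonist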
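System: RD-HGA16 CHO cells with stable hTAAR1 and Gα16 | Probe or stimulus: EC80 β-phenethylamine stimulus | Dosing: 3 µM, single point | Times: Dye loading 75 min at 37 °C, then 30 min room temperature | Measured by: Fluo-8 calcium-sensitive fluorescence | Read-out basis: % inhibition of agonist calcium response | Replicates: n of 1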
GPR7 antag: human neuropeptides B/W receptor 1 antagonism; P48145; GPR7-expressing cells, fluorescence antagonist assay; inhibition, % at 4.4 µM; actives 1.1% (n = 290,000); AID 1861; in the data active means inhibition above about 16%, passing the limit was not always enough;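 further: cells stimulated with the agonist NPW; 0% = agonist with vehicle and 100% = vehicle without agonist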
OX1R Ca confirm: confirmation of human orexin 1 receptor antagonists. shares compounds with OX1R antag-1. CHO/OX1R cells, orexin A calcium Fluo-8 fluorescence. inhibition, % at 5 µM. actives 38% (n = 1,100). AID 492963; in the data active means inhibition above about 29%;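 further: 0% = agonist challenge alone and 100% = reference antagonist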
CHO Ca counter: counter-screen: parental CHO calcium response change, triplicate. shares compounds with OX1R antag-1. parental CHO-K1, ATP-induced calcium, Fluo-8 fluorescence. inhibition, % at 5.6 µM. actives 9.3% (n = 1,100). AID 492965;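 active means inhibition above a per-plate limit, the mean inhibition of that plate's test compounds plus 3 SD, cut at about 25% in these data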;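 further: 0% = ATP challenge with DMSO and 100% = DMSO without ATP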
Starred values were filed as active, the others as inactive; nt = not tested or not shown.

SMILES	CHO parental Ca	OX1R antag-1	OX1R antag-2	TAAR1 ag	TAAR1 antagonist	GPR7 antag	OX1R Ca confirm	CHO Ca counter
C=CCN=C1NC(c2cccc(Cl)c2)C(C(=O)OC)=C(C)N1Cc1ccc(C(F)(F)F)cc1 (configuration not stated)	nt	nt	nt	27.9	45.0	nt	nt	nt
COc1cccc(CCNc2ccc(N3C(=O)CC(C)C3=O)cc2[N+](=O)[O-])c1 (configuration not stated)	-8.9	-23.9	30.0	0.2	-5.5	8.0	nt	nt
CC1CCN(C(=O)C2CCN(S(=O)(=O)c3cccc4cccnc34)CC2)CC1	-11.0	-24.3	12.6	5.4	-13.1	-9.4	nt	nt
CCCc1ccc(C2C3=C(CC(C)(C)CC3=O)NC3=C2C(=O)c2ccccc23)cc1 (configuration not stated)	-10.1	66.4*	29.0	10.2	-17.0	7.2	24.6	-4.0
COc1cc(Nc2ccn3nc(-c4ccc(F)cc4)cc3n2)cc(OC)c1OC	nt	nt	nt	7.1	42.3	nt	nt	nt
COc1cccc(CN2C(=O)C(C)N(C(=O)c3c(F)cccc3F)c3ccccc32)c1 (configuration not stated)	21.9	33.4	26.2	3.9	47.5	0.6	-1.9	-3.5
Cc1cc([N+](=O)[O-])ccc1NCc1ccccc1	18.0	49.6*	12.5	nt	nt	9.7	18.1	16.2
COC(=O)c1cc2c(c3c4cc(F)ccc4n(S(=O)(=O)c4ccc(C)cc4)c13)C(=O)N(Cc1ccccc1OC)C2	nt	nt	nt	2.8	-6.1	nt	nt	nt
CC(C)[C@H](NC(=O)C1CCCC1)C(=O)N1CCC[C@H]1C(=O)NCc1ccccc1	nt	nt	nt	0.5	-14.8	nt	nt	nt
CCCC(=O)Nc1ccc(-c2nc3cc(C)c(C)cc3o2)cc1	-0.4	44.9	12.9	8.0	11.0	-7.3	5.6	9.4
CN(C)S(=O)(=O)N1CCCC(C(=O)c2ccc(-c3ccccc3)c(F)c2)C1 (configuration not stated)	5.0	29.7	26.9	3.5	11.9	-10.9	-3.1	-3.4
COc1ccc2c(n1)Sc1nc3ccccc3nc1N2	24.3	34.9	29.5	21.6	17.2	16.6	47.3*	37.3*
C=CC(COCc1ccccc1)N([C@@H](Cc1ccccc1)C(=O)OC)S(=O)(=O)c1ccccc1Br (some centres not stated)	29.1	80.1*	11.3	17.6	4.3	nt	10.6	19.7
COc1ccccc1NC(=O)Nc1ccc(-n2ccc(C(F)(F)F)n2)cc1	-2.5	33.8	7.2	2.8	-22.4	-3.6	5.2	3.7
CNC(=S)/N=C/NOCc1ccc(Cl)cc1Cl	12.4	41.1*	28.8	8.6	22.1	19.4	20.0	18.9
O=C(c1ccccc1)N1CCN(c2nc3ccc([N+](=O)[O-])cc3s2)CC1	23.7	22.8	31.2	5.8	4.6	-11.3	27.1	22.5
Cc1cc(NC(=O)Nc2ccc(Cl)cc2)no1	2.0	8.3	37.0	22.4	18.5	-0.2	nt	nt
O=C1NCC(c2ccccc2)C1C(=O)N/N=C\c1ccc(-c2ccc(Cl)c(Cl)c2)o1 (configuration not stated)	7.7	51.6*	60.3	0.5	-15.2	7.2	51.3*	2.9
CCN(CC)CCN=c1c(C)nc(C#N)c(N)n1O	nt	nt	nt	1.0	0.8	nt	nt	nt
COc1ccc(-c2nc3ccc(C)cn3c2NCc2ccc3c(c2)OCO3)cc1	-21.0	-42.9	26.6	5.9	31.9	1.3	nt	nt
CCCc1cc(-c2ccc(O)c(OCC)c2)c(C#N)c(N)n1	-15.7	-16.8	37.8	0.2	0.6	-5.6	nt	nt
CC1(C)CC[C@]2(C(=O)n3ccnc3)CC[C@]3(C)[C@H](C(=O)C=C4[C@@]5(C)C=C(C#N)C(=O)C(C)(C)[C@@H]5CC[C@]43C)[C@@H]2C1	nt	nt	nt	13.2	24.6	nt	nt	nt
COc1ccc(S(=O)(=O)/N=C2/C=CC(=O)C(C)=C2C)cc1	-16.6	-27.3	3.4	nt	nt	1.1	nt	nt
O=C(Cc1cccs1)N/N=C\c1ccc([N+](=O)[O-])s1	-12.4	-14.0	46.6	13.6	-2.9	1.4	nt	nt

From PubChem BioAssay
